The target of data set [1] is Cathepsin K (Homo sapiens, UniProt P43235). Kind of data set: Inhibitory activity against humanized rabbit cathepsin K. Also noted: species or system Oryctolagus cuniculus.
Data set [2] deals with T1, Cathepsin B (Homo sapiens, UniProt P07858). Kind of data set: Inhibitory activity against human cathepsin B.
In data set [3] the target is T1, Cathepsin B. Kind of data set: Inhibitory activity against human cathepsin B expressed in HepG2 cells. Type of data set: cell-based.
Data set [4] addresses T2, Procathepsin L (Homo sapiens, UniProt P07711). The data set is described as follows: Inhibitory activity against human cathepsin L.
The target of data set [5] is T2, Procathepsin L. The data set is described as follows: Inhibitory activity against human cathepsin L expressed in HepG2 cells. Type of data set: cell-based.
The target of data set [6] is T3, Cathepsin S (Homo sapiens, UniProt P25774). The data set is described as follows: Inhibitory activity against human cathepsin S.
T3 sequence (P25774 whole entry): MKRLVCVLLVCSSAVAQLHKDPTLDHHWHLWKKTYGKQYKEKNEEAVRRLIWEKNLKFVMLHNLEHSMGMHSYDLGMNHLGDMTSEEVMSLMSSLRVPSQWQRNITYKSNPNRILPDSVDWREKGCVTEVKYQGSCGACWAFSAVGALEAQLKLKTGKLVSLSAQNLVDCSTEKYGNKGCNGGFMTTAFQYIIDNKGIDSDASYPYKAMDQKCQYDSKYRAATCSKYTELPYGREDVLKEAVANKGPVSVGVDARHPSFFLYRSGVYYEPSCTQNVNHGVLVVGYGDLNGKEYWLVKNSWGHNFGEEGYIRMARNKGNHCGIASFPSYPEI
Data set [7] concerns the target T3, Cathepsin S. Kind of data set: Inhibitory activity against human cathepsin S expressed in ramos cells. Format: cell-based.
Data set [8] has as its target T4, Cathepsin K (Oryctolagus cuniculus, UniProt P43236).
T4 sequence (P43236 whole entry): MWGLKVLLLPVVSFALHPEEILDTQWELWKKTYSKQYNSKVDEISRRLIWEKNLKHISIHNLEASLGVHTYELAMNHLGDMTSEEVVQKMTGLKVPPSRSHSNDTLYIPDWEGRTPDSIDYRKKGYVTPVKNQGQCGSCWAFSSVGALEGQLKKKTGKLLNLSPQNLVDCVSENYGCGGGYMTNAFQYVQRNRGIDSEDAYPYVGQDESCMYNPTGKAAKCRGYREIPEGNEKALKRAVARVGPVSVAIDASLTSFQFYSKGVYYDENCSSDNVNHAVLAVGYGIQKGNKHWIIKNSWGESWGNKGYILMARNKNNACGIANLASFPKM
The data set is described as follows: Inhibitory activity against rabbit cathepsin K.

In data set [9] the target is T5, Cathepsin S (Mus musculus, UniProt O70370). The data set is described as follows: Inhibitory activity against mouse cathepsin S.
T5 sequence (O70370 whole entry): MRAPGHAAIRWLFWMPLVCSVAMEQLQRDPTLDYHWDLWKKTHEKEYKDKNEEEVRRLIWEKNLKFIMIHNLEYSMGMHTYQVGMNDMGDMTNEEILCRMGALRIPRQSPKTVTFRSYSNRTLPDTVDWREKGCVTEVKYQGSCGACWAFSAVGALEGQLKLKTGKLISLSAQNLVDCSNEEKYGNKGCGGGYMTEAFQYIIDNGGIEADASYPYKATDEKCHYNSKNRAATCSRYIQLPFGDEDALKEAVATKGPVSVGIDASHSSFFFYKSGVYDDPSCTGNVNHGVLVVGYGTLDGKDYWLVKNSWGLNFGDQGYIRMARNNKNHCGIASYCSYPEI
Data set [10] deals with T5, Cathepsin S. The data set is described as follows: Inhibitory activity against mouse cathepsin S in mouse splenocytes. Type of data set: cell-based. The method, boiled down: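 Splenocytes from 8–10-week C57Bl/6 mouse spleens, red cells lysed in NH4Cl buffer, suspended at 2.5×10^7 cells/mL in RPMI/HEPES pH 7. Preincubated with compound 60 min at 37 °C, then iodinated probe BIL-DMK (1 nM) added for 20 min.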

Data set [11] deals with Rattus norvegicus. Kind of data set: Volume of distribution in rat administered with 10 mg/kg, po. Type of data set: ADME, organism-based. Also on record: dose 10 mg/kg, route oral. The note with it: in vivo.
For data set [12], the system named is Rattus norvegicus. Kind of data set: Plasma concentration in rat at 10 mg/kg, po. Format: ADME, organism-based. Also on record: dose 10 mg/kg, route oral. The note with it: in vivo. The method, boiled down: (§1)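 Rats dosed 10 mg/kg po or 5 mg/kg iv; tissues and plasma taken 2 h after dosing. Tissue weighed, homogenized in 2 volumes water, then 3 volumes acetonitrile with internal standard, homogenized again and centrifuged. Supernatant quantified by LC-MS/MS against a standard curve from spiked rat plasma.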

The subject of data set [13] is A20. Kind of data set: Effect of compound on antigen presentation in mouse A20 cells transfected with PC-specific mIgM by IL-2 secretion. Type of data set: functional, cell-based. The method, boiled down:
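A20 cells transfected with PC-specific mIgM (1×10^5) preincubated with compound 60 min at 37 °C in RPMI 1640 with 10% FBS, glutamine and β-mercaptoethanol. DO.11.10 T cells (1×10^5) and PC-OVA antigen (30 μg/mL) added, then incubated overnight. IL-2 secreted into medium measured by ELISA. IC50 taken against DMSO as the no-inhibition control; at least duplicate experiments.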

Data set [14] is described as follows: Partition co-efficient, logP of the compound. Format: physicochemical. The note with it: octanol/water.
Data set [15] is described as follows: Dissociation constant, pKa of the compound. Type of data set: physicochemical.
The test system of data set [16] is Osteoclast. The data set is described as follows: Effect of compound on degradation of collagen in osteoclast bone resorption assay. Type of data set: functional, cell-based. The note with it: Oryctolagus cuniculus.
The nature of data set [17]: Volume of distribution in rat administered with 5 mg/kg, iv. The note with it: in vivo, read-out: Vdss. Also on record: dose 5 mg/kg, route intravenous. Type of data set: ADME, organism-based.
Data set [18] deals with Rattus norvegicus. The data set is described as follows: Plasma concentration in rat at 5 mg/kg, iv. Format: ADME, organism-based. Also noted: dose 5 mg/kg, route intravenous. The note with it: in vivo. The gist of the method:
as §1

T2 sequence (P07711 whole entry): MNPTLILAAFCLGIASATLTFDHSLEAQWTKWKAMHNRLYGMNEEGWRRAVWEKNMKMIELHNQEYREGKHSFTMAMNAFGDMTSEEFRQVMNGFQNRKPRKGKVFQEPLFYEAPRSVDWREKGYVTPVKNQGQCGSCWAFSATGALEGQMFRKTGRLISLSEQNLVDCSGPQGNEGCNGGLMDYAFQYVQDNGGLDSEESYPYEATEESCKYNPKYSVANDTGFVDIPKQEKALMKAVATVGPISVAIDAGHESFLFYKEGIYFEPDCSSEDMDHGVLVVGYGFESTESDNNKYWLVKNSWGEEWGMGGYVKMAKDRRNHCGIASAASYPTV

As for `CN1CCN(c2nc(-c3ccc(C(=O)NC4(C(=O)NCC#N)CCCCC4)cc3)cs2)CC1`, the IC50 (usually the concentration at which inhibition is half-maximal) in data set [1] turned out to be 0.00025 µM; in [2], 1.1 µM; in data set [3], 0.017 µM; in data set [4] it was 6.3 µM; in data set [5], 0.34 µM; in data set [6], 47 µM. Further, the IC50 came to 0.79 µM in data set [7]; 0.0005 µM in [8]; 5.4 µM in [9]; 0.318 µM in data set [10]; 6.2 µM in data set [13]. This compound yielded a Vdss in [11] of 11 L/kg. Also, in data set [12], the concentration came out at 2.4 µM. In data set [14], the logP (in general, the decadic logarithm of the partition coefficient of the neutral form, usually between octanol and water) was determined as 2.3. For the same compound, the pKa (commonly the negative logarithm of the acid dissociation constant) in [15] is 7.01.

Turning to `CCCN1CCN(c2ccc(C(=O)NC3(C(=O)NCC#N)CCCCC3)cc2)CC1` [BALICATIB], the IC50 came out at 4.8 µM in [2]; 0.061 µM in data set [3]; 0.503 µM in [4]; 0.048 µM in data set [5]; 65 µM in data set [6]; 2.9 µM in data set [7]. Also, the IC50 in [9] stood at 6.35 µM; in [10], 0.48 µM; in data set [13], 6.18 µM. This compound also displayed a Vdss in data set [11] of 4.7 L/kg. The compound also displayed a log partition coefficient (logP) in [14] of 1.81. The compound also had a pKa in data set [15] of 7.76.

For `CC(C)C[C@@H](C(=O)NCC#N)c1cccc(-c2ccc(N3CCNCC3)cc2)c1`, the 50% inhibitory concentration (IC50) in data set [1] was 0.0078 µM; in data set [2] it was 86 µM; in [3] it was 4.4 µM; in data set [4], 2.6 µM; in [5], 0.32 µM; in data set [6] it was 20 µM. For the same compound, the IC50 in [7] turned out to be 1.34 µM; in [8] it was 0.033 µM; in data set [16], 0.149 µM; in [9] it was 34.1 µM; in data set [10], 0.74 µM; in data set [13] it was 8.6 µM. Also, in data set [14], the logP is 3.46. In addition, the pKa in data set [15] was determined as 8.77.

Turning to `N#CCNC(=O)C1(NC(=O)c2ccc(-c3csc(N4CCOCC4)n3)cc2)CCCCC1`, the IC50 in [1] was 0.0023 µM; in [2], 4.2 µM; in data set [3] it was 2.9 µM; in data set [4] it was 24 µM; in data set [5], > 10 µM; in [6], 27 µM. For the same compound, the IC50 in data set [7] was > 10 µM; in [8], 0.0095 µM; in [16] it was 0.041 µM; in [9], 8.5 µM; in data set [10] it was 6.7 µM; in data set [13] it was > 100 µM.

For `N#CCNC(=O)C1(NC(=O)c2ccc(N3CCOCC3)cc2)CCCCC1`, the IC50 in data set [1] is 0.019 µM; in data set [2], 15.4 µM; in data set [3], 4.4 µM; in [4], 32 µM; in data set [5], > 10 µM; in data set [6] it was 52 µM. The IC50 is 4.8 µM in data set [7]; 0.072 µM in data set [8]; 0.58 µM in data set [16]; 4.5 µM in data set [9]; 8.5 µM in [10]; > 100 µM in [13]. In [17], the Vd was found to be 1.9 L/kg. The same compound returned a concentration in data set [18] of 0.17 µM. In data set [14], the logP was 0.98.

In the case of `N#CCNC(=O)[C@H](CC1CCCCC1)NC(=O)c1ccccc1`, the IC50 in data set [1] was 1.03 µM; in data set [2] it was 19 µM; in data set [3], 0.94 µM; in data set [4], 0.055 µM; in [5], 0.23 µM; in data set [6] it was 0.0053 µM. Further, the IC50 in [7] was 0.01 µM; in data set [9], 0.013 µM; in [10], 0.04 µM; in data set [13], 1.22 µM.

In the case of `CN1CCN(c2nc(-c3ccc(C(=O)NC4(C(=O)NCC(F)(F)F)CCCCC4)cc3)cs2)CC1`, the results for the IC50 in data set [9], in data set [10] and in [13] were 33 µM, > 10 µM and > 100 µM, respectively. Also, the logP in data set [14] stood at 2.9. In addition, the pKa in data set [15] was found to be 6.84.

The values above are taken from ChEMBL document CHEMBL1141213, “Lysosomotropism of basic cathepsin K inhibitors contributes to increased cellular potencies against off-target cathepsins and reduced functional selectivity” (J Med Chem, 2005).
